16 compounds from ChEMBL document CHEMBL1124212, “Synthesis of novel 3-substituted beta-carbolines as benzodiazepine receptor ligands: probing the benzodiazepine receptor pharmacophore” (J Med Chem, 1988) can be followed below.

The target of test [1] is GABA-A receptor; anion channel. Put plainly: In vitro inhibition of binding to the benzodiazepine receptor in rat cerebral cortical membrane using [3H]diazepam as radioligand. The test is classed as cell membranes. The method in brief: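 Rat cerebral cortex homogenized in 50 mM Tris-HCl, pH 7.4, spun at 20000g for 20 min at 4 °C, and washed three times. Nonspecific binding was measured with 10 μM flunitrazepam (final). IC50 was estimated from Hill plots.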

Test [2] relates to Mus musculus. Kind of test: Proconvulsant effect on mice 15 min after ip administration of a 2.5 mg/kg dose. The settings on record: route intraperitoneal. The test is classed as functional. The method in brief: (§1)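 Adult male mice (~25 g) were given drug ip in vehicle (20% diluted Emulphor in saline). They were challenged with pentylenetetrazole (40 mg/kg ip, in water) 15 or 120 min later. Animals were watched for 15 min for clonic-tonic convulsions, scored as % of animals convulsing, with at least 10 animals per dose.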

In test [3] the test system is Mus musculus. Put plainly: Proconvulsant effect on mice 120 min after ip administration of a 10 mg/kg dose. The test is classed as functional. Conditions: route intraperitoneal. A digest of the protocol: as §1
Test [4] relates to Mus musculus. Kind of test: Proconvulsant effect on mice 15 min after ip administration of a 10 mg/kg dose. Conditions: route intraperitoneal. The test is classed as functional. A digest of the protocol:
(§2)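 Adult male mice (~25 g) given test drug or vehicle (0.1 mL of 20% diluted Emulphor in saline) ip at the stated dose, then challenged 15 or 120 min later with pentylenetetrazole 40 mg/kg ip (in water). Animals watched 15 min after PTZ for clonic-tonic convulsions; % convulsing recorded; at least 10 animals per dose.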

For test [5], the system named is Mus musculus. Put plainly: Proconvulsant effect on mice 15 min after ip administration of a 5 mg/kg dose. The test is classed as functional. Conditions: route intraperitoneal. The method in brief:
as §1

For test [6], the system named is Mus musculus. Kind of test: Proconvulsant effect on mice 15 min after ip administration of at 1.25 mg/kg dose. The settings on record: route intraperitoneal. The test is classed as functional. The method in brief:
as §1

Test [7] relates to Mus musculus. Put plainly: Proconvulsant effect on mice 15 min after ip administration of a 20 mg/kg dose. It is filed as functional. The settings on record: route intraperitoneal. A digest of the protocol: as §1
The subject of test [8] is Mus musculus. Put plainly: Proconvulsant effect on mice 120 min after ip administration of a 25 mg/kg dose. It is filed as functional. The settings on record: route intraperitoneal. The method in brief:
as §2

Test [9] deals with Mus musculus. Kind of test: Proconvulsant effect on mice 15 min after ip administration of a 25 mg/kg dose. It is filed as functional. The settings on record: route intraperitoneal. The method in brief: as §2
The species entered for the next test is Rattus norvegicus. Kind of test: In vitro inhibition of [3H]diazepam binding to GABA-A benzodiazepine receptor of rat cerebral cortical membrane. The method in brief: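 Rat cerebral cortex homogenized in 50 mM Tris-HCl, pH 7.4, spun at 20000g for 20 min at 4 °C, and washed three times. […] Nonspecific binding was measured with 10 μM flunitrazepam (final). IC50 was estimated from Hill plots.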

In the case of `COc1cc2c(cn1)[nH]c1ccccc12`, the IC50 (usually the point on the concentration scale where inhibition reaches its midpoint) in test [1] came to 0.124 µM.
The same measure, in the same setting: in the case of `O=[N+]([O-])c1cc2c3ccccc3nc-2c[nH]1` it was 0.125 µM.
Take `Cn1c2ccccc2c2c3[nH]c4ccccc4c3ncc21`: the IC50 in test [1] amounted to 1.16 µM.
In test [1], `S=C=Nc1cc2c3ccccc3nc-2c[nH]1` yielded a half-inhibitory concentration (IC50) of 0.008 µM.
Regarding `CCOc1cc2c(cn1)[nH]c1ccccc12`, the Convulsion in the test on Mus musculus [2] is listed as 40%; in the test with Mus musculus [3], 60%; in the test on Mus musculus [4], 84%; in the test on Mus musculus [5] it was 50%; in the test on Mus musculus [6], 30%; in the test on Mus musculus [7], 100%. Moreover, in test [1], the IC50 worked out at 0.024 µM.
As to `Oc1cc2c3ccccc3nc-2c[nH]1`, in test [1], the half-maximal inhibitory concentration (IC50) worked out at 4 µM.
The compound `c1ccc2c(c1)[nH]c1cnccc12` [NORHARMANE] registered an IC50 in test [1] of 1.62 µM.
Regarding `CCCOc1cc2c(cn1)[nH]c1ccccc12`, in test [1], the IC50 turned out to be 0.011 µM.
Take `CCOC(=O)c1cc2c(cn1)[nH]c1ccccc12`: the figures for the Convulsion in the test with Mus musculus [4], in the test on Mus musculus [8] and in the test on Mus musculus [9] were 33%, 30% and 96%, respectively.
Turning to `c1ccc(CNc2cc3c(cn2)[nH]c2ccccc23)cc1`, the IC30 – broadly, the concentration needed for an effect of 30% – in the test filed under Rattus norvegicus worked out at 1.28 µM.
`COC(=O)c1cc2c3ccccc3n(C)c2cn1` returned an IC50 in [1] of over 50 µM.
In turn, `CCOC(=O)c1cc2c(cn1)sc1ccccc12` gave a half-maximal inhibitory concentration (IC50) in test [1] of 0.98 µM.
On the same count and under the same terms, under `COC(=O)c1cc2ccccc2cn1` stands 13.2 µM.
In test [1], `COC(=O)c1cc2c(cn1)[nH]c1ccccc12` [BETA-CCM] showed a half-inhibitory concentration (IC50) of 0.005 µM.
The compound `Clc1cc2c(cn1)[nH]c1ccccc12` yielded a half-maximal inhibitory concentration (IC50) in test [1] of 0.045 µM.
Still for that read-out and setting: in the case of `c1ccc2c(c1)[nH]c1c2ccc2[nH]c3ccccc3c21` it was 1.92 µM.
